FXN GAA850 act: activators of GAA850 frataxin (FXN) promoter; 360,000 compounds, 0.56% hits; activation, % at 6 µM; HEK293 lucGAA850 FXN promoter luciferase reporter, 24 h; percent of 10 µM SAHA response;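 active means activation above the average of all compounds screened plus 3 SD, cutoff fixed separately per campaign, cut at about 7.5% in these data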;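 further: 0% = DMSO wells and 100% = 10 µM SAHA wells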
CHOP inhibitor: inhibitors of CHOP induction in ER stress response; CHO-K1 CHOP-promoter luciferase, tunicamycin-induced, 15-18 h; inhibition, % at 10 µM; 220,000 compounds, 3.8% hits; AID 2732;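 active means compounds that reduced the stress-induced luciferase reporter signal by more than about 70% of percent inhibition, limit read from the data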;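 further: 0% = tunicamycin plus vehicle and 100% = wells without tunicamycin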
XBP1 UPR activ: activators of adaptive arm of unfolded protein response (XBP1); CHO-XBP1 luciferase reporter, IRE1-XBP1 UPR activation, luminescence; percent of tunicamycin response, DMSO as zero; AID 463104; 330,000 compounds, 0.33% hits; activation, % at 20 µM;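 active means versus positive control, 20 µM dose yields 30% or more activation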;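 further: 100% = tunicamycin at 10 µg/mL and 0% = DMSO only wells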
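Material: IRE1-XBP1 luciferase reporter CHO line / Quantity: one thousand reporter cells per well / Buffer or medium: F12 with 10% serum / Compound: 20 µM single concentration, DMSO 1% / Times: 6 h treatment, 37 °C / Detection: Steady-Glo luciferase glow luminescence, 10 min after reagent addition / Benchmarks: tunicamycin high, DMSO low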
UPR CHOP act: apoptotic UPR (CHOP) activation; CHO-CHOP luciferase reporter, luminescence; percent of tunicamycin response over DMSO baseline; activation, % at 10 µM; 330,000 compounds, 0.34% hits; AID 449763;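 active means at 10 µM dose, activation of 40% or more, normalized to positive control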;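 further: 100% = tunicamycin at 10 µg/mL and 0% = DMSO alone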
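Dosing – one dose, 10 µM in 0.5% DMSO · System – CHO-CHOP cells, stable luciferase reporter of PERK-eIF2a-CHOP signalling · Input – 500 cells/well · Control set – tunicamycin 10 µg/mL final as positive, DMSO-only wells as negative · Timing – 6 h compound treatment, 37 °C · Measure – % activation vs tunicamycin · Technique – luminescence read with Steady-Glo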
The depositor's hits bear a star; nt = not tested or not shown. The entries come from a sample that favours hits as a whole.

SMILES	FXN GAA850 act	CHOP inhibitor	XBP1 UPR activ	UPR CHOP act
CCN1C/C(=C/c2cccc([N+](=O)[O-])c2)C(=O)/C(=C/c2cccc([N+](=O)[O-])c2)C1	-19	111*	nt	nt
C=CCN=C1S/C(=C/c2ccc([N+](=O)[O-])cc2)C(=O)N1CC=C	1	-11	3	0
CCOC(=O)c1c(C)n(C)c2cc(Br)c(OC)cc12	3	26	0	-2
O=C(CCC1CCCCC1)Nc1ccccc1O	4	73*	5	3
COc1ccccc1Oc1ccc2c(c1)C(=O)N(c1cccc(O)c1)C2=O	2	90*	-2	5
CC(=O)Nc1cccc(-c2ccnc3c2CC(C)(C(=O)NCc2ccncc2)O3)c1 (centres undefined)	-2	nt	nt	nt
O=C(COC(=O)Cn1cnc2ccccc21)Nc1ccc(Br)cc1	0	nt	nt	nt
Cc1ccc(-n2nnnc2SCC(=O)Nc2sc(C)c(C)c2C#N)cc1C	1	83*	3	-2
CC(C)C(=O)Nc1cccc(COc2ccccc2CN(Cc2ccccc2)C(=O)OC(C)(C)C)c1	-5	nt	nt	nt
Cc1occc(=O)c1OC(=O)Nc1ccc(Cl)c(Cl)c1	-2	96*	nt	nt
COc1cccc(CN2CCN(c3cccc(C(F)(F)F)c3)CC2)c1OC	2	71*	0	-1
CCOC(=O)c1c(NC(=O)CN2C(=O)NC3(CCCCC3)C2=O)sc(C)c1-c1ccc(C)cc1	4	71*	3	3
CC(=O)OCCN(Cc1ccccc1)Cc1ccc2c(c1)OCO2	0	70*	-2	0
Cc1cccc(C)c1NC(=O)c1sccc1SCc1cccc(C(F)(F)F)c1	0	82*	-1	-2
Cc1nn(C(C)(C)C)c(OC(=O)c2cccs2)c1Sc1ccccc1	-1	81*	1	0
Cc1ccc2c(c1)C(c1ccncc1)=NNC(c1ccc(C(C)C)cc1)=N2	nt	98*	nt	nt
COc1ccc(/C=C/c2nc(N)nc(-c3ccccc3O)n2)cc1OC	2	79*	9	3
COc1ccc(CN(CCC(c2ccccc2)c2ccc(OC(C)C)cc2)C(=O)CCl)cc1OC (centres undefined)	0	110*	-6	-9
COc1ccc(N2CCN(c3ncnc4c3cnn4-c3ccc(C)cc3C)CC2)cc1	-4	74*	0	4
O=C(N/N=C/c1ccc([N+](=O)[O-])s1)c1ccncc1	1	-28	3	0
Cc1ccc(Cn2nc3c(cc2=O)CCc2ccccc2-3)cc1	5	32	4	0
Cn1c(SCc2cccc(Cl)c2)nc(C(F)(F)F)cc1=O	2	84*	1	-2
Cc1ccc(C2OCC3(CO2)COC(c2ccc(C)cc2)OC3)cc1 (centres undefined)	-1	80*	-2	-2
COc1ccc(/C=C/C(=O)Nc2sc3c(c2C(=O)NCc2cccnc2)CCCC3)cc1	-4	81*	5	2
Cc1cc(C)cc(NC(=O)C2CCCN(c3nccc(C)n3)C2)c1 (centres undefined)	1	60	-1	-1
SMILES	FXN GAA850 act	CHOP inhibitor	XBP1 UPR activ	UPR CHOP act
Cc1cc(NC(=O)c2ccccc2)c(Cl)cc1N	-9	72*	-10	-4
OC(CN1c2ccccc2Sc2ccccc21)Cn1nnc2ccccc21 (centres undefined)	-3	63	3	5
CCc1nc2c(OCC3COc4ccccc4O3)cccn2c1N(C)C(=O)c1cccc(OC)c1 (centres undefined)	-2	nt	nt	nt
Cc1ccc(SC(C)C(=O)Nc2ccncc2)cc1 (centres undefined)	-2	42	0	0
CCCNC(=O)C1(C)CCCN(Cc2cc(-c3ccccc3)nn2C)C1 (centres undefined)	-2	nt	nt	nt
Cc1noc(C)c1S(=O)(=O)N1CCCCC1c1cc(C(=O)Nc2cccc3c2CCCC3)no1 (centres undefined)	-2	nt	nt	nt
O=C(CN1C(=O)c2ccccc2S1(=O)=O)c1ccc2c(c1)OCCO2	-13	94*	-11	-10
O=C(NCc1cccs1)Nc1cccc(Cl)c1	4	nt	1	2
COc1ccc(C2SCC(=O)N2CC23CC4CC(CC(C4)C2)C3)cc1 (centres undefined)	0	86*	0	0
CCOC(=O)c1c(C)[nH]c(N=Nc2cccc(C)c2)c1C	4	71*	12	3
Cc1ccc(-c2cc(C(=O)Nc3ccncc3)c3ccccc3n2)cc1	0	nt	0	0
CC1(C(=O)NCc2ccccc2Br)CCN1Cc1csc2ccccc12 (centres undefined)	3	nt	nt	nt
Cc1ccc(N(C(=O)Cc2c[nH]c3ccccc23)C(C(=O)NC2CCCCC2)c2ccco2)cc1 (centres undefined)	2	88*	6	2
COc1ccc(OCCn2nnc(-c3ccc(Cl)cc3)n2)cc1	0	54	-3	1
COCCNC(=O)C1(C)CCN(C(=O)c2cc(C(C)(C)C)nn2C)C1 (centres undefined)	1	nt	nt	nt
CN1C(=O)c2cccc(NCCCCCCN3C(=O)c4ccccc4C3=O)c2C1=O	-2	71*	-2	2
COc1cc2c3nnc(-c4ccc(F)cc4)c-3cn(Cc3ccccc3F)c2cc1OC	6	88*	nt	nt
O=C(CSc1cc(Cl)ccc1Cl)NCC(=O)Nc1ccc(F)c(F)c1F	2	72*	-1	2
CNC(=S)N(CCc1c(C)[nH]c2ccc(F)cc12)Cc1ccco1	-1	nt	0	1
Cc1ccc(C2CC2c2n[nH]c(=S)n2-c2cccc(C)c2)cc1 (centres undefined)	3	19	0	-1
Cc1ccccc1C(=NC(=O)c1ccccc1)c1ccccc1	3	72*	-1	1
Cc1ccc(C)c(C(O)c2ncc(-c3ccc4ccccc4c3)[nH]2)c1 (centres undefined)	2	nt	nt	nt
O=C(Nc1ccc(NC(=O)c2cccs2)cc1)c1ccc(Br)o1	1	90*	3	1
CCCNC(=O)N(C)C[C@@H]1Oc2cc(C#CC(C)(C)O)ccc2S(=O)(=O)N([C@H](C)CO)C[C@H]1C	-1	nt	nt	nt
O=c1cc2c(nn1Cc1ccccc1Cl)-c1ccccc1CC2	3	86*	2	1
CC(=O)Nc1cc(-c2ccccc2N(C)C)cn2c(-c3ccc(S(C)(=O)=O)cc3)cnc12	1	nt	nt	nt

Compound activity: PubChem, several laboratories
